Reference: publication PMC7781011 (Journal of Inflammation Research, 2020)
Read-outs that look alike come from different tables or passages of the source.

Tests used:
human COX-2 [1] = target: T1, human COX-2 (Homo sapiens, UniProt P35354); experiment: Binding assay using isothermal titration calorimetry
T1 sequence (P35354 18-604): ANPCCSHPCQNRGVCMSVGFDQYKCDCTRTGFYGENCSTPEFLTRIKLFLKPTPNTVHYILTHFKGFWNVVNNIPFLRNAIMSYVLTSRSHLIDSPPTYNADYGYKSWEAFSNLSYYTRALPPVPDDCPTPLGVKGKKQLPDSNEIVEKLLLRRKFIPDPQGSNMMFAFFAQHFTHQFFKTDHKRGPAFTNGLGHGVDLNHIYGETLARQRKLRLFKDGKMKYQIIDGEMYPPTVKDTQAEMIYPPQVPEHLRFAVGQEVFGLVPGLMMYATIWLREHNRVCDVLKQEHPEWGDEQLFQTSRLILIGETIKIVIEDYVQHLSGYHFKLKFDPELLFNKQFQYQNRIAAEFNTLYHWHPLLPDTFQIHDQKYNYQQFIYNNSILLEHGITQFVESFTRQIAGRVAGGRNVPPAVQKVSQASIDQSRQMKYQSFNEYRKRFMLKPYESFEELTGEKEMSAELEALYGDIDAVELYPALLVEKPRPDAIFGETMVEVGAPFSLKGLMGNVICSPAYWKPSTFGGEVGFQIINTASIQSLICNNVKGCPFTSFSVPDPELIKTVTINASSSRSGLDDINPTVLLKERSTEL
Outline: (§1)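 Serial injections of test compound (up to 1 mM) into enzyme-containing cell at 1 mM protein, both dissolved in PBS and degassed before use. Titration continued until heat signal approached zero at saturation. Isotherm fitted to obtain dissociation constant KD.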

human COX-2 [2] = target: T1, human COX-2; experiment: Circular dichroism, change in secondary structure; conditions: CD, Human COX-2, LFA-9 10 µM
Outline: (§2)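 Native and compound-treated (0.1–10 µM) enzymes in PBS pH 7.4 at final protein 200 µM. CD spectra corrected by subtracting buffer blanks. Percent change in secondary structure (α-helix, β-sheet) calculated with the CAPITO analysis server.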

human COX-1 = human COX-1 (Homo sapiens, UniProt P23219); experiment: Binding assay using isothermal titration calorimetry
Chain of human COX-1 (P23219 24-599): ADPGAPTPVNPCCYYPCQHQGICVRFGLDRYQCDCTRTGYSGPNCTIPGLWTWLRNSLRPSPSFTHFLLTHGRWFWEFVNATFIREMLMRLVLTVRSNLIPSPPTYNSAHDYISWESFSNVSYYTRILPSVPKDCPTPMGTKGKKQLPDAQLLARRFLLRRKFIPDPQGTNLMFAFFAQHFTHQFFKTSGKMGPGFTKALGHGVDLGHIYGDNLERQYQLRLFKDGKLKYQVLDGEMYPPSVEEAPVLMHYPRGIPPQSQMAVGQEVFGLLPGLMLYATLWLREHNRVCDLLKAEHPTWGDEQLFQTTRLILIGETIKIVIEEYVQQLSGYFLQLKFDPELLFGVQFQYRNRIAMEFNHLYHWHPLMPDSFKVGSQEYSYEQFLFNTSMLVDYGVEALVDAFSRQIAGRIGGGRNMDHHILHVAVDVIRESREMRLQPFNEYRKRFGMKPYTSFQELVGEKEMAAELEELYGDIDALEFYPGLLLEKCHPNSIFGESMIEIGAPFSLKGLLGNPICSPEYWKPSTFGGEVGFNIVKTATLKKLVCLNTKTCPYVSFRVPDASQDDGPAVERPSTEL
Outline: as §1

human COX-2 [3] = target: T1, human COX-2; experiment: Cell-free fluorometric COX-2 assay; format: biochemical; conditions: up to the tested range of 1 mM
human 5-LOX [4] = target: T2, human 5-LOX (Homo sapiens, UniProt P09917); experiment: Circular dichroism, change in secondary structure; conditions: CD
T2 sequence (P09917 1-674): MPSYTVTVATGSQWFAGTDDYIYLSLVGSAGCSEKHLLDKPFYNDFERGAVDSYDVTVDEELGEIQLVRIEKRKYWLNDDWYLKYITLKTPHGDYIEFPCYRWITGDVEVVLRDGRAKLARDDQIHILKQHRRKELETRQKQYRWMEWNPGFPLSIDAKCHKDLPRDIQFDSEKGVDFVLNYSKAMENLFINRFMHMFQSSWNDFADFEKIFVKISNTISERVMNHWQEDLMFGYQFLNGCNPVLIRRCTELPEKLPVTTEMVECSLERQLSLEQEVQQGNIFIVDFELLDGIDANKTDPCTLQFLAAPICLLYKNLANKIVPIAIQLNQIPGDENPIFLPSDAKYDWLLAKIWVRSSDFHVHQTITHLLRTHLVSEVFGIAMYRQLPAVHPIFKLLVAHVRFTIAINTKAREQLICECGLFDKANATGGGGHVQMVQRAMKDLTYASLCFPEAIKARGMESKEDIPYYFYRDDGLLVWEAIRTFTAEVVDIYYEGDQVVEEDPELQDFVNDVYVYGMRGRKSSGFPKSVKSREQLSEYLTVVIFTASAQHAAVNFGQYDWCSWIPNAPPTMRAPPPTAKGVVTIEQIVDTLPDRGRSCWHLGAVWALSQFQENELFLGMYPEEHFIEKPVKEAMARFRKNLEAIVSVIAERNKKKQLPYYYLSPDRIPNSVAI
Outline: as §2

human 5-LOX [5] = target: T2, human 5-LOX; experiment: Binding assay using isothermal titration calorimetry
Outline: as §1

rat mPGES-1 = target: T3, rat mPGES-1 (Rattus norvegicus, UniProt Q9JHF3); experiment: Binding assay using isothermal titration calorimetry
T3 sequence (Q9JHF3 1-153): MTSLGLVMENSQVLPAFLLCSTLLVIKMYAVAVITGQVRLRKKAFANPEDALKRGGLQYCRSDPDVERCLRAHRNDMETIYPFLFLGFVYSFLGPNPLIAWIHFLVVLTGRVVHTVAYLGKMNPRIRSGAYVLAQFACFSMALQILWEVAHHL
Outline: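 Rat mPGES-1 isolated from vas deferens and seminal vesicles. Compound (up to 1 mM) and protein (1 mM) dissolved in PBS and degassed. Serial compound injections made into enzyme cell. KD derived by fitting the binding isotherm.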

## CC1(C)Cc2c(-c3ccccc3)c(-c3ccc(Cl)cc3)c(CC(=O)NCC(=O)O)n2C1 [LFA-9, 2-[[2-[2-(4-chlorophenyl)-6,6-dimethyl-1-phenyl-5,7-dihydropyrrolizin-3-yl]acetyl]amino]acetic acid]
Human COX-2 [1]
  Kd: > 1000 µM
Human COX-2 [2]
  Change in Secondary Structure: No change in secondary structure
Human COX-1
  Kd: > 1000 µM
Human COX-2 [3]
  inhibition of COX-2 activity: did not show inhibition
Human 5-LOX [4]; 5-LOX, LFA-9 at 0.1 µM
  unfolding of α-helix of 5-LOX: 8.7%
  unfolding of β-sheets of 5-LOX: 1%
Human 5-LOX [4]; Human 5-LOX, LFA-9 0.12 µM
  Change in Secondary Structure: unfolding in α-helix: 8.7%
  Change in Secondary Structure: unfolding in β-sheets: 1%
Human 5-LOX [5]
  Kd: 18 µM
Human 5-LOX [5]; read-out: KD (KD2), ITC, Human 5-LOX, sequential binding sites, second site
  Kd: 210 µM
Rat mPGES-1
  Kd: 3.3 µM
